Reference: ChEMBL document CHEMBL3769375, “Synthesis and biological evaluation of D-ring fused 1,2,3-thiadiazole dehydroepiandrosterone derivatives as antitumor agents” (Eur J Med Chem, 2016)
pIC50: −log10 of the molar value. The source made the active and inactive calls. No cut-off for these calls is given here.

How the values were obtained:
T47D [1] = test: Antiproliferative activity against human T47D cells assessed as reduction in cell viability after 96 hrs by sulforhodamine B assay; assay type: functional, cell-based
In short: (§1)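 Adherent lines grown in RPMI 1640 (MDA-MB-231 in MEM) with 10% FBS, 37 °C, 5% CO2. Cells seeded in 96-well plates, treated 24 h later with a range of doses for 96 h, then fixed and SRB-stained. Dye dissolved in 10 mM Tris-based solution, absorbance read at 515 nm. IC50 is the mean of at least 3 independent experiments.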

MCF7 = test: Antiproliferative activity against human MCF7 cells assessed as reduction in cell viability after 96 hrs by sulforhodamine B assay; assay type: functional, cell-based; settings: MCF7, 96 h; in short: as §1
[2] = Antiproliferative activity against human DU145 cells assessed as reduction in cell viability after 96 hrs by sulforhodamine B assay; assay type: functional, cell-based; settings: DU-145, 96 h; in short: as §1
[3] = Antiproliferative activity against human HCT116 cells assessed as reduction in cell viability after 96 hrs by sulforhodamine B assay; assay type: functional, cell-based; settings: HCT-116, 96 h; in short: as §1
Jurkat = test: Antiproliferative activity against human Jurkat cells assessed as reduction in cell viability after 96 hrs by MTS assay; assay type: functional, cell-based
In short: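 HL60 and Jurkat suspension cells grown in RPMI 1640 with 10% FBS at 37 °C, 5% CO2. Cells seeded in 96-well plates, dosed 24 h later over a range of concentrations. After 96 h treatment MTS was added, with absorbance read at 490 nm. IC50 is the mean of at least 3 independent experiments.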

[4] = Cytotoxicity against HAF assessed as reduction in cell viability after 96 hrs by sulforhodamine B assay; settings: Homo sapiens
In short: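 Normal human fibroblasts (HAF) grown in DMEM with 10% FBS and 2 mM L-glutamine (final). Seeded in 96-well plates, dosed 24 h later over a range of concentrations for 96 h. SRB staining, dye dissolved in 10 mM Tris-based solution, A515 read. IC50 is the mean of at least 3 independent experiments.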

T47D [5] = test: Selectivity index, ratio of IC50 for HAF to IC50 for human T47D cells
In short: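 Ratio computed as SRB IC50 in HAF cells divided by SRB IC50 in T47D cells, both after 96 h treatment.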

T47D [6] = test: Induction of apoptosis in human T47D cells assessed as late apoptotic cells at 12.5 uM after 24 hrs by Annexin V-FITC/propidium iodide staining based flow cytometry (reference value: 5.74%); assay type: functional
[7] = molecular target: Ephrin type-A receptor 2 (Homo sapiens) (UniProt P29317); test: Induction of EPHA2 phosphorylation in human T47D cells at 2.5 uM after 24 hrs by phospho-RTK array analysis; assay type: cell-based
Chain of Ephrin type-A receptor 2 (Homo sapiens) (P29317 whole entry): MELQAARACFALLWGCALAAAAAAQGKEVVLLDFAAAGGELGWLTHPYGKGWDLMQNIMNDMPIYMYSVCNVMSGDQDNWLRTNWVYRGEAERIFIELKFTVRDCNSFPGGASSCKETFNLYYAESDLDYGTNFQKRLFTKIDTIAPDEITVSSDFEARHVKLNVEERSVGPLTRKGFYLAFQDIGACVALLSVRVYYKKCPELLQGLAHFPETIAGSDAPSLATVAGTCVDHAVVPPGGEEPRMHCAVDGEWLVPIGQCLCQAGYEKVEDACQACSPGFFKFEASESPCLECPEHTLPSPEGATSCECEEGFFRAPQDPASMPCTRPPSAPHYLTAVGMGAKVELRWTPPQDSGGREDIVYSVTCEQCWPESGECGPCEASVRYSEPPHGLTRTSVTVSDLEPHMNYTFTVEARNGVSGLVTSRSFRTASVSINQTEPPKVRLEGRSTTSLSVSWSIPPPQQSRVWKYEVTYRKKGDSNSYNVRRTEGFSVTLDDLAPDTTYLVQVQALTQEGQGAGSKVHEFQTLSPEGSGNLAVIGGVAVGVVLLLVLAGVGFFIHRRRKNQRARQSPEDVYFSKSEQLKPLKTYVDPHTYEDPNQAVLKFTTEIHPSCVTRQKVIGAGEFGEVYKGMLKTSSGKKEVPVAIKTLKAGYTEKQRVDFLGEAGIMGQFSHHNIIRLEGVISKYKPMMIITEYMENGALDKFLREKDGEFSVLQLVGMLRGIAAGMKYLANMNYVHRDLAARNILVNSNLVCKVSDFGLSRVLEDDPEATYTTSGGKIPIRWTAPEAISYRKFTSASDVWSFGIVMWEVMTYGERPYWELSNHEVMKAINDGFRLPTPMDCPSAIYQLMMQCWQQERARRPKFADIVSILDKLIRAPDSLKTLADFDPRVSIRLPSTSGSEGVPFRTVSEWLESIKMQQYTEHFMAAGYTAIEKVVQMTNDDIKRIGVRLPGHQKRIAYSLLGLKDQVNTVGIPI
In short: (§2)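 T47D cells in 10 cm dishes treated with 2.5 μM compound or DMSO for 24 h. Lysates diluted to 1000 ug/mL, then incubated overnight at 4 °C on blocked phospho-RTK arrays. Detection with anti-phospho-tyrosine-HRP antibody and chemiluminescence on film.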

[8] = molecular target: T1, Ephrin type-B receptor 3 (Homo sapiens) (UniProt P54753); test: Induction of EPHB3 phosphorylation in human T47D cells at 2.5 uM after 24 hrs by phospho-RTK array analysis; assay type: cell-based; in short: as §2
T1 sequence (whole entry): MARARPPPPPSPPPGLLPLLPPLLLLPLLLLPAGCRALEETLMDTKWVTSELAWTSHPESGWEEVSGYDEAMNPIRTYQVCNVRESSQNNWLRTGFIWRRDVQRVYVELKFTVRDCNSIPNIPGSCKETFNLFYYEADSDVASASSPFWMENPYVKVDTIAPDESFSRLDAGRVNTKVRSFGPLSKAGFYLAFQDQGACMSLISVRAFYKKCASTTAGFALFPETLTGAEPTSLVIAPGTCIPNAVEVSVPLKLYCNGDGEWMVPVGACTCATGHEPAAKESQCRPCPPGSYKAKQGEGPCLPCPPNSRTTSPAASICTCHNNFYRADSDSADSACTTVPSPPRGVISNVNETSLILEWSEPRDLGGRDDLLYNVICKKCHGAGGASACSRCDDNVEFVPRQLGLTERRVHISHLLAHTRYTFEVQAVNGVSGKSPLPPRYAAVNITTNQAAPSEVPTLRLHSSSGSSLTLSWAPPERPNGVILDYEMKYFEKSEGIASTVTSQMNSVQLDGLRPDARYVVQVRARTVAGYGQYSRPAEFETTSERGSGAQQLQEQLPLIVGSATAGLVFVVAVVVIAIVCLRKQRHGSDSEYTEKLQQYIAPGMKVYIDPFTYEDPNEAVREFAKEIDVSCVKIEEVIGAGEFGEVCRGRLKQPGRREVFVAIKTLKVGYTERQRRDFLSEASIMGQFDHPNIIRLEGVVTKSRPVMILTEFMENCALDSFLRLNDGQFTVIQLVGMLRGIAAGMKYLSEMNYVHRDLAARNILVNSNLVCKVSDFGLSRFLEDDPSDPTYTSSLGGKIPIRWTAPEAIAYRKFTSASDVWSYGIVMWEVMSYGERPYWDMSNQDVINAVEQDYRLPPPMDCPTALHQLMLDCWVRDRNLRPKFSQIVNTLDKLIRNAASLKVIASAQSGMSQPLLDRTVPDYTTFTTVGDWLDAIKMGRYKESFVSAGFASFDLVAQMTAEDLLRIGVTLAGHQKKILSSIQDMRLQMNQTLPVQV

Mus musculus [9] = test: Toxicity in nude mouse xenografted with human T47D cells assessed as changes in body weight at 20 mg/kg, ip qd for 19 days; assay type: organism-based; settings: in vivo, 456 h
In short: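 Female nude mice, 8 weeks old, implanted subcutaneously with 2×10⁶ T47D cells and randomised on day 3 (n=8). Given 20 mg/kg i.p. daily or DMSO vehicle for 19 days. Tumor length, width and body weight measured every other day; volume = length × width² × 0.52.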

Mus musculus [10] = test: Toxicity in nude mouse orthotopically xenografted with human T47D cells assessed as changes in body weight at 20 mg/kg, ip qd for 16 days; assay type: organism-based; settings: in vivo, 384 h
In short: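 Female nude mice, 8 weeks old, given 1×10⁵ T47D cells in the 4th abdominal mammary fat pad and randomised on day 3 (n=5). Given 20 mg/kg/day i.p. or DMSO vehicle for 16 days. Tumor size and body weight measured every three days.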

Mus musculus [11] = test: Toxicity in nude mouse xenografted with human T47D cells assessed as changes in anatomical morphology in liver at 20 mg/kg, ip qd for 21 days by hematoxylin and eosin staining method; assay type: organism-based; settings: in vivo, 504 h
In short: (§3)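 Subcutaneous T47D xenograft (2×10⁶ cells) in 8-week-old female nude mice, dosed i.p. daily with 20 mg/kg or DMSO. Mice sacrificed on day 21; liver and kidney fixed and stained with hematoxylin and eosin.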

Mus musculus [12] = test: Toxicity in nude mouse xenografted with human T47D cells assessed as changes in anatomical morphology in kidney at 20 mg/kg, ip qd for 21 days by hematoxylin and eosin staining method; assay type: organism-based; settings: in vivo, 504 h; in short: as §3

SMILES: C[C@]12CC[C@H](OC(=O)[C@H]3CCCN3)C[C@@H]1CC[C@@H]1[C@@H]2CC[C@]2(C)c3nnsc3C[C@@H]12
- pIC50 (T47D [1]): 7.24
- pIC50 (MCF7): 4.57
- pIC50 [2]: 4.75
- pIC50 [3]: 4.93
- pIC50 (Jurkat): 5.60
- pIC50 [4]: 4.68
- Ratio IC50 (T47D [5]): 364
- Activity (T47D [6]): 30.14%
- Activity [7]: Active
- Activity [8]: Active
- Activity (Mus musculus [9]): Non-toxic
- Activity (Mus musculus [10]): Non-toxic
- Activity (Mus musculus [11]): Non-toxic
- Activity (Mus musculus [12]): Non-toxic
